Data on 18 compounds can be found in ChEMBL document CHEMBL4190329, “Design, Synthesis, and Biological Evaluation of the First c-Met/HDAC Inhibitors Based on Pyridazinone Derivatives” (ACS Med Chem Lett, 2017).

The source made the active and inactive calls. The rule behind the calls is not given here. Where only a bound is given, the exact number is not on record here.

One test concerns EBC-1. The test can be described thus: Antiproliferative activity against human EBC1 cells after 72 hrs by SRB assay. The conditions noted are these: EBC-1, 72 h. Format: functional, cell-based. In general terms: Sulforhodamine B stains cellular protein and so reports cell mass.
Another test concerns HCT-116. The test can be described thus: Antiproliferative activity against human HCT116 cells after 72 hrs by SRB assay. Format: functional, cell-based. The note with it: HCT-116, 72 h.
Test [1] deals with T1, Hepatocyte growth factor receptor (Homo sapiens, UniProt P08581). The test can be described thus: Inhibition of recombinant human His-tagged c-Met cytoplasmic domain (956 to 1390 residues) expressed in baculovirus expression system using poly (Glu,Tyr)4:1 as substrate after 60 mins by spectrophotometric analysis.
The target in test [2] is T2, Histone deacetylase 1 (Homo sapiens, UniProt Q13547). Nature of the test: Inhibition of recombinant human full length HDAC1 expressed in baculovirus infected Sf9 insect cells using biotinylated lysine 9 acetylated histone H3 (1 to 21 residues) as substrate incubated for 5 mins followed by substrate addition measured after 60 mins by HTRF assay. (In general: Time-resolved FRET reads energy transfer from a long-lived donor to a nearby acceptor.)

For test [3], the target named is T1, Hepatocyte growth factor receptor. Nature of the test: Inhibition of c-MET in human EBC1 cells assessed as decrease in Erk1/2 phosphorylation at Thr202/Tyr204 residues after 24 hrs by Western blot analysis. Format: cell-based. Summed up: (§1)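 Intact EBC-1 cells were treated with the compound at several concentrations for 24 h. Protein levels were then read by immunoblotting with specific antibodies.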

Test [4] concerns the target T2, Histone deacetylase 1. Nature of the test: Inhibition of HDAC1 in human EBC1 cells assessed as increase in p21 levels at 0.01 to 10 uM after 24 hrs by Western blot analysis. In kind it is cell-based. Summed up:
as §1

Test [5] deals with T1, Hepatocyte growth factor receptor. The test can be described thus: Inhibition of c-MET in human EBC1 cells assessed as decrease in Akt phosphorylation at Ser473 residues after 24 hrs by Western blot analysis. Format: cell-based. In a few lines:
as §1

Test [6] deals with T2, Histone deacetylase 1. Nature of the test: Potency index, ratio of chidamide IC50 to compound IC50 for recombinant human full length HDAC1 expressed in baculovirus infected Sf9 insect cells.
The target of test [7] is T1, Hepatocyte growth factor receptor. The test can be described thus: Inhibition of phosphorylation of c-MET at Tyr1234/1235 residues in human EBC1 cells after 24 hrs by Western blot analysis. In kind it is cell-based. In a few lines:
as §1

The target in test [8] is T3, Protein deacetylase HDAC6 (Homo sapiens) (UniProt Q9UBN7).
T3 sequence (whole entry): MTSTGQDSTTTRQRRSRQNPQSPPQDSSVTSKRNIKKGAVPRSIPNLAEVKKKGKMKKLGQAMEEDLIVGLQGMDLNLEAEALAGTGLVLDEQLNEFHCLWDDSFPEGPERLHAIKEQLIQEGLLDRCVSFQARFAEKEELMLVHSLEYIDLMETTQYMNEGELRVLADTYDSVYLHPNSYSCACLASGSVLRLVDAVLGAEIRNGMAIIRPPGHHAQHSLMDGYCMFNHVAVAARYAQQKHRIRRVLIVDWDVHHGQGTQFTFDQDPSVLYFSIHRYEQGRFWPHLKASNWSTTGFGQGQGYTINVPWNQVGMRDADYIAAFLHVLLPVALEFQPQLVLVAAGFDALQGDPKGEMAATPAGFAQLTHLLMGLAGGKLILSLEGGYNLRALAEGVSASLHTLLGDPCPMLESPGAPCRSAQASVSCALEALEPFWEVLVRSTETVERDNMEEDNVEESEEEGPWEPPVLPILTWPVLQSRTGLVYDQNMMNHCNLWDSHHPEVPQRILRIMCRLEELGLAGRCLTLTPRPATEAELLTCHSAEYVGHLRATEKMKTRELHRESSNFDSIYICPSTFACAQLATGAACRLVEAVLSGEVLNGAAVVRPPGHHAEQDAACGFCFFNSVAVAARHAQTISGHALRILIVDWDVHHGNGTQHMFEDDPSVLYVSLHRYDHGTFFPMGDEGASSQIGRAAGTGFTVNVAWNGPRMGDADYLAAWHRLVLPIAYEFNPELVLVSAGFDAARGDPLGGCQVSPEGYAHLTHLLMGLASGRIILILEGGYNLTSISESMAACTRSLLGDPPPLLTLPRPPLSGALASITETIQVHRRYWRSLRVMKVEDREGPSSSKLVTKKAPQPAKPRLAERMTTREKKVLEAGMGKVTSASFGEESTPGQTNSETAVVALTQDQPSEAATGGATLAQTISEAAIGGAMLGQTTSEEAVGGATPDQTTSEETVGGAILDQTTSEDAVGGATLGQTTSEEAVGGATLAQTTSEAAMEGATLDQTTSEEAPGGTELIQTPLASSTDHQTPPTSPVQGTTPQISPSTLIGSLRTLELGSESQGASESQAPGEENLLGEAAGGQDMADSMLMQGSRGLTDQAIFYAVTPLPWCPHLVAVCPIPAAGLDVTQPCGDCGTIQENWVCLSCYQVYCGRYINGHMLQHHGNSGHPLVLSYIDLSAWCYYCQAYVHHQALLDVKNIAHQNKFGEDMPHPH
The test can be described thus: Inhibition of HDAC6 in human EBC1 cells assessed as […] in acetyl alpha-tubulin level at Lys40 at 0.01 to 10 uM after 24 hrs by Western blot analysis. Format: cell-based. In general terms: Immunoblotting shows a protein as a band on a membrane.

Test [9] has as its target T2, Histone deacetylase 1. The test can be described thus: Inhibition of HDAC1 in human EBC1 cells assessed as increase in acetyl-Histone H3 levels at Lys9/Lys14 residues at 0.01 to 10 uM after 24 hrs by Western blot analysis. In kind it is cell-based. In a few lines:
as §1

T2 sequence (Q13547 whole entry, the tested form may be a part): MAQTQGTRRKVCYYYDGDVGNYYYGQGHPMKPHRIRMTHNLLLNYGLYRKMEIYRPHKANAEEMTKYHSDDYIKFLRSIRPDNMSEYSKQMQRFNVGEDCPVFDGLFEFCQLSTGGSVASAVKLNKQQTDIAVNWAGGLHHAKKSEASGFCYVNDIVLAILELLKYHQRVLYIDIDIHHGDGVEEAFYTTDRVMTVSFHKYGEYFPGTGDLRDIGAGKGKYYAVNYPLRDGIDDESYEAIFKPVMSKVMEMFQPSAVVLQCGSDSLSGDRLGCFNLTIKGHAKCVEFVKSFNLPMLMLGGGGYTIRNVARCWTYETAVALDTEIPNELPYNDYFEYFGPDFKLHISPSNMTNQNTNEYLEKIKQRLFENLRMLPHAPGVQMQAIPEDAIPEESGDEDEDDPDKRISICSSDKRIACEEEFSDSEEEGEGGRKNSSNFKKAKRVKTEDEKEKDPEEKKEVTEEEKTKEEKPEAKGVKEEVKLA
T1 sequence (P08581 whole entry, the tested form may be a part): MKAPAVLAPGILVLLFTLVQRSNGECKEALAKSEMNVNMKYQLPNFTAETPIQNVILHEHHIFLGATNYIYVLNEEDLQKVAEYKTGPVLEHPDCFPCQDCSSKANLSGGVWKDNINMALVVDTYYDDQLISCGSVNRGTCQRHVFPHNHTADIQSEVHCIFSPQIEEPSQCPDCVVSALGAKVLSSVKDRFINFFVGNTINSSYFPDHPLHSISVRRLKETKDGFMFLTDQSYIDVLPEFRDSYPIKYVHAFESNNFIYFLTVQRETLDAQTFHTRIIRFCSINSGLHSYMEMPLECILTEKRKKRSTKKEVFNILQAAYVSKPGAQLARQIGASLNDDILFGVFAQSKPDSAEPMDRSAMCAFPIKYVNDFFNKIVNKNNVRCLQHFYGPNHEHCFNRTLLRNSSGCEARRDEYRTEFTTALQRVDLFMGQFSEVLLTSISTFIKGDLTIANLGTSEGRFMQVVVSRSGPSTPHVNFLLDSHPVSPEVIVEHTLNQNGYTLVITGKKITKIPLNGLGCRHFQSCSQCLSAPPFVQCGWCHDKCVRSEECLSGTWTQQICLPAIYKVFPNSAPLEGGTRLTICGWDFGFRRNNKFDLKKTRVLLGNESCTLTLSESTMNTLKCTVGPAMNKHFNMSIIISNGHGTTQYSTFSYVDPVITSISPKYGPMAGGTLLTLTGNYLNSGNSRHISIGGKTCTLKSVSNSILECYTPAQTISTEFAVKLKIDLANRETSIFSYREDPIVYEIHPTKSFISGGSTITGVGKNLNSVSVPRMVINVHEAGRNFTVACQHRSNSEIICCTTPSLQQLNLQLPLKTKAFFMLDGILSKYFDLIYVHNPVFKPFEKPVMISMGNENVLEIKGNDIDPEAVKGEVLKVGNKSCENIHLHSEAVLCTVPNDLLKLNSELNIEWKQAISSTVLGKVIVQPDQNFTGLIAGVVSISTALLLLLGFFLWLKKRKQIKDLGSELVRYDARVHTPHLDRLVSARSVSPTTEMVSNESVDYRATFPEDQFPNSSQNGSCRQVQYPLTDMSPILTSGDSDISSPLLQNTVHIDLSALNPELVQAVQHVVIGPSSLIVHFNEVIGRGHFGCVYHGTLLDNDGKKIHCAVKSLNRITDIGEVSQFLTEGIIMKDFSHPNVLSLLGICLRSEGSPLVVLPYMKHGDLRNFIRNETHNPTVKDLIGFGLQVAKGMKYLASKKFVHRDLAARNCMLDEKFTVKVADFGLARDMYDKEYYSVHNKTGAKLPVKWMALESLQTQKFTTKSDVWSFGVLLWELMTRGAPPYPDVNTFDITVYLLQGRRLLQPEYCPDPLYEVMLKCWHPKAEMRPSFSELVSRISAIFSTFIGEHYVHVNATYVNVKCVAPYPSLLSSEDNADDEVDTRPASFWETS

What is called IC50 is the point on the concentration scale where inhibition reaches its midpoint. With `CNC(=O)CCCCCOc1ccc2c(OCCn3nc(-c4cnn(C)c4)ccc3=O)ccnc2c1`, the IC50 was 79 nM in the test with EBC-1, greater than 10000 nM in the test on HCT-116, 1.2 nM in test [1] and greater than 1000 nM on Histone deacetylase 1 [2].

On to `Nc1cc(F)ccc1NC(=O)c1ccc(CNC(=O)/C=C/c2cccnc2)cc1` [TUCIDINOSTAT], for which the concentration for half-maximal inhibition (IC50) with EBC-1 was 2900 nM; in the test with HCT-116 it was 7800 nM.

For the compound `Cn1cc(-c2ccc(=O)n(CCOc3ccnc4cc(-c5ccc(C(=O)Nc6ccccc6N)s5)ccc34)n2)cn1`, the IC50 in the test with EBC-1 was 120 nM; in the test on HCT-116, greater than 10000 nM; in test [1] it was 1.3 nM; on Histone deacetylase 1 [2], 467 nM.

With `Cn1cc(-c2ccc(=O)n(CCOc3ccnc4cc(Nc5ccc(C(=O)Nc6ccccc6N)nc5)ccc34)n2)cn1`, the half-inhibitory concentration (IC50) is 450 nM with EBC-1, greater than 10000 nM with HCT-116, 3.7 nM in [1] and 129 nM on Histone deacetylase 1 [2].

Take `Cn1cc(-c2ccc(=O)n(CCOc3ccnc4cc(OCc5ccc(CCC(=O)Nc6ccccc6N)cc5)ccc34)n2)cn1`: the IC50 with EBC-1 was 210 nM; with HCT-116, greater than 10000 nM; in [1] it was 5.1 nM; at Histone deacetylase 1 [2], greater than 1000 nM.

Take `Cn1cc(-c2ccc(=O)n(CCOc3ccnc4cc(OCc5ccc(/C=C/C(=O)Nc6ccccc6N)nc5)ccc34)n2)cn1`: the IC50 in the test with EBC-1 amounted to 46 nM; in the test on HCT-116, 7900 nM; in test [1], 0.63 nM; on Histone deacetylase 1 [2] it was 625 nM.

Consider `Cn1cc(-c2ccc(=O)n(CCOc3ccnc4cc(OCc5ccc(/C=C/C(=O)Nc6ccccc6N)cc5)ccc34)n2)cn1`, for which the IC50 with EBC-1 is 490 nM; in the test on HCT-116, greater than 10000 nM; in test [1], 1.1 nM; on Histone deacetylase 1 [2], greater than 1000 nM.

For the compound `O=c1ccc(-n2ccc3ccc(F)cc32)nn1CCOc1ccnc2cc(OCCCN3CCOCC3)ccc12`, the IC50 in the test on EBC-1 was 60 nM; with HCT-116 it was greater than 10000 nM; in test [1] it was 0.84 nM; at Histone deacetylase 1 [2], greater than 1000 nM.

Take `Cn1cc(-c2ccc(=O)n(CCOc3ccnc4cc(OCCCC(=O)NO)ccc34)n2)cn1`: the IC50 with EBC-1 is 870 nM; with HCT-116, greater than 10000 nM; in test [1], 1 nM; at Histone deacetylase 1 [2], greater than 1000 nM.

In the case of `Cn1cc(-c2ccc(=O)n(CCOc3ccnc4cc(OCCCCCC(=O)Nc5ccccc5N)ccc34)n2)cn1`, the IC50 with EBC-1 is 370 nM; in the test with HCT-116, 7000 nM; in test [1], 0.96 nM; on Histone deacetylase 1 [2] it was 221 nM.

Regarding `CC(=O)CCCCCOc1ccc2c(OCCn3nc(-c4cnn(C)c4)ccc3=O)ccnc2c1`, the half-maximal inhibitory concentration (IC50) in the test on EBC-1 is 25 nM; with HCT-116, greater than 10000 nM; in test [1], 1 nM; on Histone deacetylase 1 [2], greater than 1000 nM.

For the compound `Cn1cc(-c2ccc(=O)n(CCOc3ccnc4cc(OCCCOc5ccc(C(=O)Nc6ccccc6N)nc5)ccc34)n2)cn1`, the inhibition result in test [3], in test [5] and in [7] was “Dose-dependent effect” each time. Also, the half-maximal inhibitory concentration (IC50) in the test with EBC-1 turned out to be 58 nM; with HCT-116, 1300 nM; in [1], 0.71 nM; at Histone deacetylase 1 [2] it was 38 nM. The inhibition result at Histone deacetylase 1 [4] and on Histone deacetylase 1 [9] was “Active” in each case. Also, the Ratio IC50 at Histone deacetylase 1 [6] amounted to 4. Moreover, in test [8], the inhibition entry was “inactive”.

Take `Cn1cc(-c2ccc(=O)n(CCOc3ccnc4cc(OCCCCCC(=O)NO)ccc34)n2)cn1`: the 50% inhibitory concentration (IC50) was 460 nM in the test on EBC-1, greater than 10000 nM with HCT-116, 0.73 nM in test [1] and 216 nM on Histone deacetylase 1 [2].

In the case of `Cn1cc(-c2ccc(=O)n(CCOc3ccnc4cc(C(=O)Nc5ccccc5N)ccc34)n2)cn1`, the IC50 in the test with EBC-1 was greater than 10000 nM; in the test on HCT-116, greater than 10000 nM; in [1], 37 nM; on Histone deacetylase 1 [2], greater than 1000 nM.

Take `Cn1cc(-c2ccc(=O)n(CCOc3ccnc4cc(OCCCCCCC(=O)NO)ccc34)n2)cn1`: the half-maximal inhibitory concentration (IC50) in the test on EBC-1 is 210 nM; in the test with HCT-116, greater than 10000 nM; in test [1] it was 0.54 nM; on Histone deacetylase 1 [2], 18 nM.

In the case of `Cn1cc(-c2ccc(=O)n(CCOc3ccnc4cc(OCc5ccc(C(=O)Nc6ccccc6N)cc5)ccc34)n2)cn1`, the 50% inhibitory concentration (IC50) with EBC-1 came to 42 nM; with HCT-116, 1800 nM; in test [1], 0.44 nM; on Histone deacetylase 1 [2], 156 nM.

Consider `Cn1cc(-c2ccc(=O)n(CCOc3ccnc4cc(OCCCCCS)ccc34)n2)cn1`, for which the half-inhibitory concentration (IC50) with EBC-1 is 640 nM; in the test with HCT-116, greater than 10000 nM; in test [1], 1.5 nM; on Histone deacetylase 1 [2], 329 nM.

On to `Cn1cc(-c2ccc(=O)n(CCOc3ccnc4cc(OCCCCC(=O)NO)ccc34)n2)cn1`, for which the concentration for half-maximal inhibition (IC50) in the test with EBC-1 was 370 nM; in the test on HCT-116, greater than 10000 nM; in [1], 0.96 nM; on Histone deacetylase 1 [2], greater than 1000 nM.
